Measurements taken from ChEMBL document CHEMBL5029200, “Imidazoline- and Benzamidine-Based Trypanosome Alternative Oxidase Inhibitors: Synthesis and Structure-Activity Relationship Studies” (ACS Med Chem Lett, 2022).

How the values were obtained:
[1] = Selectivity index, ratio of CC50 for HEK293 cells to EC50 for antitrypanosomal activity against bloodstream form trypomastigotes of wild type Trypanosoma brucei brucei Lister 427; format: toxicity; conditions: human, read-out: Selectivity Index
Method in brief: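 Selectivity index = CC50 in HEK cells divided by EC50 against wild-type Lister 427. HEK cytotoxicity by resazurin assay. […] Both values from sigmoidal variable-slope nonlinear regression. n = 3.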

[2] = Inhibition of recombinant Trypanosoma brucei brucei delta MTS TAO using ubiquinol as substrate measured after 2 mins by UV-vis spectrophotometry
[3] = tested on: Trypanosoma brucei brucei; experiment: Inhibition of recombinant Trypanosoma brucei brucei delta MTS TAO using ubiquinol as substrate measured at 40 uM after 2 mins by UV-vis spectrophotometry
[4] = tested on: Trypanosoma brucei brucei; experiment: Antitrypanosomal activity against bloodstream form trypomastigotes of wild type Trypanosoma brucei brucei Lister 427 assessed as reduction in parasite viability by resazurin-based assay; format: functional, organism-based
Method in brief: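 Monomorphic bloodstream-form trypanosomes grown in complete HMI-9 with 10% fetal bovine serum. Resazurin viability assay using 23 doubling dilutions of each compound, starting at 100 μM. EC50 obtained by nonlinear regression fitted to a variable-slope sigmoid. n = 3.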

[5] = tested on: Trypanosoma brucei brucei; experiment: Inhibition of recombinant Trypanosoma brucei brucei delta MTS TAO using ubiquinol as substrate measured at 40 uM after 2 mins by UV-vis spectrophotometry

SMILES: Cc1cc(O)cc(O)c1C(=O)NCCCCCCOc1ccc(C#N)cc1
- selectivity ratio [1]: 6.6

SMILES: Cc1cc(O)cc(O)c1C(=O)NCCCOc1ccc(C(=N)N)cc1
- IC50 [2]: > 40 µM
- inhibition [3]: 48%

SMILES: Cc1cc(O)cc(O)c1C(=O)NCCCCCCCCCCCCCCOc1ccc(C(=N)NO)cc1
- selectivity ratio [1]: 6.9

SMILES: Cc1cc(O)cc(O)c1C(=O)NCCCCCCCCCCCCOc1ccc(C2=NCCN2)cc1
- EC50 [4]: 1.7 µM

SMILES: C/C(=C\Cc1c(O)c(Cl)c(C)c(C=O)c1O)CC/C=C(\C)[C@@H]1CC(=O)C(C)(C)O1
- inhibition [5]: 100%

SMILES: Cc1cc(O)cc(O)c1C(=O)NCCCCCCCCCCCCCCOc1ccc(C(=N)N)cc1
- selectivity ratio [1]: 10.7
